Data set [1] concerns LNCaP. Kind of data set: Growth inhibition of AR-dependent human LNCAP cells after 3 days by MTS assay. The class given is functional, cell-based. The essentials:
(§1)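 LNCaP and MR49F cells were seeded at 3000 cells/well in RPMI 1640 with 5% charcoal-stripped serum. They were treated with 0.1 nM R1881 plus compound (0−25 μM) for 4 days; the figure legend gives 3 days. Readout was MTS tetrazolium absorbance. Growth was normalized as (sample − vehicle)/(0.1 nM R1881 − vehicle) × 100.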

Data set [2] has as its system MR49F. Briefly: Growth inhibition of enzalutamide-resistant human MR49F cells after 3 days by MTS assay. The class given is functional, cell-based. The essentials:
as §1

Data set [3] is described as follows: Stability of the compound in RPMI plus 5% charcoal stripped serum media after 1 hr by MS analysis. In kind it is physicochemical.

The source made the active and inactive calls. No cut-off for these calls is given here.

From ChEMBL document CHEMBL3352043, “Discovery of small-molecule inhibitors selectively targeting the DNA-binding domain of the human androgen receptor” (J Med Chem, 2014) come the findings set out here.

With `Brc1ncn(-c2csc(N3CCOCC3)n2)c1Br`, the “growth inhibition (GI)” value in data set [1] was “Dose-dependent effect”. The “growth inhibition (GI)” value in data set [2] is “Active”. The Stability entry in data set [3] is “Stable”.
